Assay results: paper PMC7919753 (ACS chemical biology, 2020)
Where “and” joins values, the source holds several entries; their conditions need not be identical. Identical values can stand only once. Like-named read-outs stand apart in the source and are kept apart here. One block for each compound: values may come before it.

Assays:
GBM43 spheroids [1] = experiment: 3-D spheroid viability assay, GBM43; type: cell-based, human; details: for activity in spheroids (in words): concentration-dependent
GBM10 spheroids = experiment: 3-D spheroid viability assay, GBM10; type: cell-based, human; details: for activity in spheroids (in words): concentration-dependent
CD34+ progenitor cells = experiment: Colony-forming unit; type: cell-based, human; details: colony formation assay, up to 100 μM, day 14
Outline: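 Purified human umbilical cord blood CD34+ cells were incubated with test compound. They were plated with compound at 2 × 10³ cells per 35 mm dish in MethoCult H4434. Clonogenic progenitor colonies were counted by light microscopy on day 14 after exposure. IC50 came from dose-response curves.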

astrocytes = experiment: Astrocyte monolayer cell proliferation assay; type: cell-based, human; details: 2-D monolayer assay, up to 100 μM, 3 days
Outline: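 Primary human fetal astrocytes were seeded at 8 × 10³/well in DMEM with 10% FBS and 1% penicillin/streptomycin. They were incubated 3 days with DMSO or test compound. MTS reagent was then added and incubated 1 h at 37 °C, and absorbance was read at 490 nm. Run in triplicate.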

Pa02C = experiment: PDAC 3-D spheroid model, Pa02C; type: cell-based, human; details: Pa02C PDAC spheroids, concentration-dependent
Outline: (§1)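 TdTomato-transduced PDAC cells, kept under 10 passages, were seeded at 1,000 cells/well in ultralow-adherence plates. Medium held 3% reduced-growth-factor Matrigel and 5% FBS. Spheroids were treated on days 4 and 8, and red fluorescence was read on day 12. Percent viability was taken versus media control (mean ± s.d., n = 3). Relative IC50 came from a four-parameter logistic fit by non-linear least squares.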

Panc10.05 (Pa16C) = experiment: PDAC 3-D spheroid model, Panc10.05; type: cell-based; details: Homo sapiens, Panc1005, read-out: IC50 (cell viability)
Outline: as §1

Panc198 (Pa20C) = experiment: PDAC 3-D spheroid model, Panc198; type: cell-based, human; details: Panc198 PDAC spheroids, concentration-dependent
Outline: as §1

[2] = tested on: brain microvascular endothelial cells (BMECs); experiment: Matrigel-based tube formation assay; details: Endothelial cell, 8 h, read-out: IC50 (tube formation)
Outline: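 Primary brain microvascular endothelial cells, 15,000 per well in EGM-2, were seeded on Matrigel pre-solidified 20 min at 37 °C. Test compound was added in DMSO. Tubes were observed every 2 h by brightfield and imaged at 8 h. Total tubule length from six images per treatment was normalised to DMSO. Treatments were compared to DMSO by one-way ANOVA with Dunnett's test.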

[3] = tested on: brain microvascular endothelial cells (BMECs); experiment: Effect on brain microvascular endothelial cells, 48 h exposure; type: cell-based; details: Endothelial cell, read-out: IC50 (effect on BMECs)
[4] = Stability in buffer by HPLC; type: physicochemical
GAPDH = GAPDH (Homo sapiens, UniProt P04406); experiment: Cellular thermal shift assay; type: binding; details: GBM43 cells, concentration-dependent, heated to 45 °C
GAPDH, sequence (P04406 whole entry): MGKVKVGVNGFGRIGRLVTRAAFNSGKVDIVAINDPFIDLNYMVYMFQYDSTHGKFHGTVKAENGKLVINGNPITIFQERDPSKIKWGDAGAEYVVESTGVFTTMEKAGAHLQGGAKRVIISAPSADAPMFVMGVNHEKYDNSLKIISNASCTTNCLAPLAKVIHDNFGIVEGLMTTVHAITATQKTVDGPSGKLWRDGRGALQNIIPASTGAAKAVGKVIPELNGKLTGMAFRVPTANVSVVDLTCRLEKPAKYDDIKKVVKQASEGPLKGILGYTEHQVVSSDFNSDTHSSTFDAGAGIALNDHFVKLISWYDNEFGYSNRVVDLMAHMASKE
Outline: (§2)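 GBM43 cells were exposed to varying concentrations of test compound, then heated to 45 °C. Protein remaining soluble was detected with target-specific antibodies. GAPDH was probed as a control for non-specific binding.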

RACK1 [5] = target: T1, RACK1 (Homo sapiens, UniProt P63244); experiment: Thermal proteome profiling in GBM43 cells; type: binding; details: 10 μM, six temperatures 37-60 °C, cutoff ΔTm ≥ 3 °C
Outline: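 GBM43 cells in PBS with protease inhibitors were treated 1 h at 37 °C with 10 µM test compound or DMSO. Fractions of 5 × 10⁶ cells were heated 3 min at 37, 40, 45, 50, 55 or 60 °C, then freeze-thaw lysed and spun at 100,000 × g. Soluble proteins were trypsin-digested and quantified by label-free LC-MS/MS. iBAQ-based melting curves gave ΔTm (treatment − vehicle), with a ≥3.0 cutoff.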

RACK1 [6] = target: T1, RACK1; experiment: Cellular thermal shift assay; type: binding; details: GBM43 cells, concentration-dependent, 6 h treatment, heated to 45 °C, vs DMSO
Outline: as §2

SJ-GBM2 spheroids = experiment: 3-D spheroid viability assay, SJ-GBM2; type: cell-based, human; details: for activity in spheroids (in words): concentration-dependent
GBM43 spheroids [7] = details: read-out: IC50 (cell viability); GBM43, standard-of-care comparison; cited from earlier work

SMILES: O=NN(CCCl)C(=O)NC1CCCCC1 [CCNU, lomustine, reference compound]
- inhibition of cell viability (GBM43 spheroids [1]; GBM43 spheroids, at 100 μM): about 50%
- inhibition of cell viability (GBM10 spheroids; at 100 μM): about 50%

- IC50 (Panc10.05 (Pa16C)): 26 ± 5.9 µM
- IC50 [2]: ~0.1 µM
- IC50 [3]: 3.5 µM
- stability following incubation in buffer [4]: stable
- GAPDH abundance after heating (CETSA) (GAPDH): no difference in protein abundance
- thermal shift of RACK1 (ΔTm) (RACK1 [5]): significant thermal shift
SMILES: COc1cc2c(cc1NC(=O)C1CCC(=O)N1S(=O)(=O)c1ccc(C)cc1)oc1ccccc12 (stereo not shown) [Compound 1, N-(2-Methoxydibenzo[b,d]furan-3-yl)-5-oxo-1-tosylpyrrolidine-2-carboxamide]
- inhibition of cell viability (GBM43 spheroids [1]; GBM43 spheroids, single concentration 25 μM): 90%
- IC50 (GBM43 spheroids [1]; Homo sapiens, 120 h, read-out: IC50 (cell viability)): 3.7 ± 0.1 µM
- effect on cell viability of CD34+ cells (CD34+ progenitor cells): no effect
- effect on cell viability of astrocytes (astrocytes): no effect
- activity in spheroid model (Pa02C): no activity
- activity in spheroid model (Panc198 (Pa20C)): no activity

- RACK1 abundance after heating (CETSA) (RACK1 [6]): did not affect protein abundance
SMILES: COc1cc2c(cc1NC(=O)C1CCCN1S(=O)(=O)c1ccc(C)cc1)oc1ccccc12 (stereo not shown) [Compound 22, N-(2-Methoxydibenzo[b,d]furan-3-yl)-1-tosylpyrrolidine-2-carboxamide]
- activity in spheroids (in words) (GBM43 spheroids [1]; GBM43 spheroids): loss of activity
- activity in spheroids (in words) (GBM10 spheroids): loss of activity

SMILES: COc1cc2c(cc1NC(=O)C1CCC(=O)N1Cc1ccc(C)cc1)oc1ccccc12 (stereo not shown) [Compound 23, N-(2-Methoxydibenzo[b,d]furan-3-yl)-1-(4-methylbenzyl)-5-oxopyrrolidine-2-carboxamide]
- activity in spheroids (in words) (GBM43 spheroids [1]; GBM43 spheroids): loss of activity
- activity in spheroids (in words) (GBM10 spheroids): loss of activity

SMILES: COc1cc2c(cc1NC(=O)C1CCC(=O)N1)oc1ccccc12 (stereo not shown) [Compound 24, N-(2-Methoxydibenzo[b,d]furan-3-yl)-5-oxopyrrolidine-2-carboxamide]
- activity in spheroids (in words) (GBM43 spheroids [1]; GBM43 spheroids): loss of activity
- activity in spheroids (in words) (GBM10 spheroids): loss of activity

SMILES: COc1cc2c(cc1NC(=O)C1CCC(=O)N1S(=O)(=O)c1ccc(C(F)(F)F)cc1)oc1ccccc12 (stereo not shown) [Compound 25, N-(2-Methoxydibenzo[b,d]furan-3-yl)-5-oxo-1-((4-(trifluoromethyl)phenyl)sulfonyl)pyrrolidine-2-carboxamide]
- fold decrease in IC50 compared to 1 (GBM43 spheroids [1]; GBM43 spheroids): ~10 fold
- fold decrease in IC50 compared to 1 (GBM10 spheroids): ~10 fold
- fold decrease in IC50 compared to 1 (SJ-GBM2 spheroids): ~10 fold

SMILES: COc1cc2c(cc1NC(=O)C1CCC(=O)N1S(=O)(=O)c1ccc(C)cc1)oc1ccc(Cl)cc12 (stereo not shown) [Compound 26, N-(8-Chloro-2-methoxydibenzo[b,d]furan-3-yl)-5-oxo-1-tosylpyrrolidine-2-carboxamide]
- activity in spheroids (in words) (GBM43 spheroids [1]; GBM43 spheroids): no activity
- activity in spheroids (in words) (GBM10 spheroids): no activity
- activity in spheroids (in words) (SJ-GBM2 spheroids): no activity

SMILES: COc1cc2c(cc1NC(=O)C1CCC(=O)N1S(=O)(=O)c1ccc(C)cc1)oc1cc(Cl)ccc12 (stereo not shown) [Compound 27, N-(7-Chloro-2-methoxydibenzo[b,d]furan-3-yl)-5-oxo-1-tosylpyrrolidine-2-carboxamide]
- activity in spheroids (in words) (GBM43 spheroids [1]; GBM43 spheroids): no activity
- activity in spheroids (in words) (GBM10 spheroids): no activity
- activity in spheroids (in words) (SJ-GBM2 spheroids): no activity

SMILES: Cn1nnc2c(C(N)=O)ncn2c1=O [temozolomide]
- IC50 (GBM43 spheroids [7]): 244 µM and ~250 µM
